Assay outcomes (PubChem BioAssay)
STAT1 inh: STAT1 signaling inhibition; 200,000 tested, 0.35% active; NIH 3T3 STAT1-luciferase reporter, IFN-gamma, luminescence; AID 920; inhibition, % at 5.5 µM;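 active means inhibition above a set limit, the mean inhibition across all tested compounds plus 3 SD, cut at about 34% in these data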;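 further: 0% = IFN-gamma with DMSO and 100% = IFN-gamma with 300 µM nifuroxazide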
STAT3 activator: STAT3 signaling activation | 190,000 tested, 0.91% active | activation (% of control), % at 5.6 µM | U3A cells, IL-6 STAT3-luciferase reporter, luminescence; 100% = signal with IL-6 EC80 alone | AID 871;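 active means activation above the screen-wide mean of compound activation plus 3 SD, cut at about 130% in these data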;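 further: 0% = background luminescence of wells with medium and substrate only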
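Material: STAT3-luciferase reporter U3A cells; Probe or stimulus: IL-6 (33 ng/mL); Incubation: compound pre-incubation 1 h before IL-6, then 6 h stimulation at 37 °C; Technique: luminescence from STAT3-driven luciferase reporter; Evaluation: % activation versus median of IL-6-stimulated wells; Controls: IL-6-only high control.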
NF-kB expr up: NF-kB expression increase, human neuronal cells | NF-kB reporter expression; active compounds read high | fold change at 12.5 µM | 190,000 tested, 1.6% active | AID 1239; in the data active means fold change above about 3.3
STAT1 act: STAT1 signaling activation. NIH 3T3 STAT1-luciferase reporter, IFN-gamma, luminescence; 100% = IFN-gamma alone, no compound. activation (% of control), % at 5.5 µM. 200,000 tested, 2.6% active. AID 932;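 active means activation above the screen-wide mean activation plus 3 SD, cut at about 130% in these data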;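 further: raw ratio to IFN-gamma control signal so 100% means no change and 0% no light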
STAT3 blocker: STAT3 signaling inhibition; U3A cells, IL-6 STAT3-luciferase reporter, luminescence; host cell line lacks STAT1; inhibition, % at 5.5 µM; 190,000 tested, 0.89% active;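 active means inhibition above the mean inhibition across all screened compounds plus 3 SD, cut at about 44% in these data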;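 further: 0% = DMSO only wells and 100% = 100 µM nifuroxazide control wells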
APP 5'UTR act: activates APP 5'UTR luciferase reporter; SH-SY5Y APP 5'UTR luciferase reporter, luminescence; zero percent = DMSO vehicle wells; activation, % at 2 µM; 190,000 tested, 1% active; AID 1276;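 active means activation above a set limit, based on mean plus 3 SD of controls, cut at about 140% in these data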
* hit, by the source's call. Compounds with a hit are over-represented: about 5.1% of the library has one in this group of screens.

How did CCc1nc(Nc2ccncc2)c2oc3ccccc3c2n1 do in these assays?
STAT1 inh: 15.2; STAT3 activator: 96.8; NF-kB expr up: 3.59*; STAT1 act: 86.1; STAT3 blocker: 9.8; APP 5'UTR act: 27.1

How did O=C(NCc1ccccc1)c1cc[n+](Cc2ccccc2)cc1 do in these assays?
STAT1 inh: 2.2; STAT3 activator: 103.2; NF-kB expr up: 1.06; STAT1 act: 97.3; STAT3 blocker: -1.5; APP 5'UTR act: -10.1

What do the screens show for `COc1ccccc1C(=O)OCc1c(F)cccc1Cl`?
STAT1 inh: -7.1; STAT3 activator: 107.7; NF-kB expr up: 1.15; STAT1 act: 106.4; STAT3 blocker: 1.3; APP 5'UTR act: -3.0

What do the screens show for `CCOC(=O)C(=CNc1cc(C)nn1C(C)(C)C)C(=O)OCC`?
STAT1 inh: 15.4; STAT3 activator: 105.1; NF-kB expr up: 0.86; STAT1 act: 86.2; STAT3 blocker: -0.4

What do the screens show for `CCOC(=O)c1sc2nc3n(c(=O)c2c1C)CCCCC3`?
STAT1 inh: -36.1; STAT3 activator: 91.0; NF-kB expr up: 2.45; STAT1 act: 132.9*; STAT3 blocker: 18.0; APP 5'UTR act: -1.5

How did C=CCOC(=O)c1sc(NC(=O)c2ccc(OC)cc2)nc1C do in these assays?
STAT1 inh: -8.3; STAT3 activator: 86.8; NF-kB expr up: 2.36; STAT1 act: 107.4; STAT3 blocker: 20.1; APP 5'UTR act: 49.0

Results for O=C(NN=C1C2CC3CC1CC(Cl)(C3)C2)c1cccs1 ?
STAT1 inh: -31.2; STAT3 activator: 97.3; NF-kB expr up: 1.35; STAT1 act: 127.8; STAT3 blocker: 4.7; APP 5'UTR act: 140.9*

What do the screens show for `Cc1ccc(Nc2nc(N)nc(CSC(=S)N3CCOCC3)n2)cc1`?
STAT1 inh: -28.3; STAT3 activator: 121.0; NF-kB expr up: 2.01; STAT1 act: 125.9; STAT3 blocker: -18.0; APP 5'UTR act: 46.3

Results for Cc1ccc(-c2csc(/C(C#N)=C(\O)CCl)n2)cc1 ?
STAT1 inh: -41.7; STAT3 activator: 94.0; NF-kB expr up: 1.62; STAT1 act: 139.5*; STAT3 blocker: 14.9; APP 5'UTR act: 106.9

Results for O=C(Oc1ccc2cc(Br)ccc2c1)N1CCCCCC1 ?
STAT1 inh: -35.2; STAT3 activator: 104.4; NF-kB expr up: 2.31; STAT1 act: 131.4*; STAT3 blocker: -2.8; APP 5'UTR act: 68.1

What do the screens show for `COc1ccc(NC(=O)Nc2ccc(Br)c(C)c2)cc1`?
STAT1 inh: -48.7; STAT3 activator: 102.6; NF-kB expr up: 1.5; STAT1 act: 145.2*; STAT3 blocker: 6.5; APP 5'UTR act: 61.2

How did CCC(CC)NC(=O)c1cc([N+](=O)[O-])ccc1N1CCOCC1 do in these assays?
STAT1 inh: -2.4; STAT3 activator: 98.0; NF-kB expr up: 0.97; STAT1 act: 102.2; STAT3 blocker: 0.9; APP 5'UTR act: 1.2

Results for Cc1ccc(NC(=S)c2nc3ccccc3[nH]2)cc1 ?
STAT1 inh: -21.4; STAT3 activator: 77.6; NF-kB expr up: 4.47*; STAT1 act: 119.3; STAT3 blocker: 36.6; APP 5'UTR act: 193.0*

How did O=C(COc1ccccc1)n1nc(-c2ccc(Cl)cc2)nc1NCc1ccco1 do in these assays?
STAT1 inh: -47.0; STAT3 activator: 111.1; NF-kB expr up: 1.78; STAT1 act: 143.4*; STAT3 blocker: -13.1; APP 5'UTR act: 54.4

Results for CCOc1ccc(OCC(=O)Nc2nccs2)cc1 ?
STAT1 inh: 60.7*; STAT3 activator: 21.3; NF-kB expr up: 2.62; STAT1 act: 42.7; STAT3 blocker: 95.3*; APP 5'UTR act: 156.6*

What do the screens show for `Cc1ccc(SC2CC(=O)N(c3ccc4c(c3)OCCO4)C2=O)cc1` (stereo not given)?
STAT1 inh: 1.5; STAT3 activator: 99.9; NF-kB expr up: 1.01; STAT1 act: 97.8; STAT3 blocker: 7.2; APP 5'UTR act: 2.4

How did Cc1ccc(-n2ncc(Cl)c2C(=O)NC2CC2)cc1 do in these assays?
STAT1 inh: -47.2; STAT3 activator: 110.6; NF-kB expr up: 2.95; STAT1 act: 141.0*; STAT3 blocker: -7.6; APP 5'UTR act: 98.0

How did O=C(Nc1ccccc1Br)c1ccc(OC(=S)N2CCOCC2)cc1 do in these assays?
STAT1 inh: -39.6; STAT3 activator: 90.2; NF-kB expr up: 2.33; STAT1 act: 134.9*; STAT3 blocker: 13.8; APP 5'UTR act: 77.8

Results for c1ccc2sc(NCC3CCCO3)nc2c1 (stereo not given) ?
STAT1 inh: -39.0; STAT3 activator: 103.5; NF-kB expr up: 1.21; STAT1 act: 135.6*; STAT3 blocker: -1.8; APP 5'UTR act: 49.7

What do the screens show for `CC(C)Oc1cc(O)c2c(=O)c(-c3ccc(O)cc3)coc2c1`?
STAT1 inh: -34.1; STAT3 activator: 85.4; NF-kB expr up: 9.03*; STAT1 act: 128.4; STAT3 blocker: 17.2; APP 5'UTR act: 164.2*

What do the screens show for `Nc1ccccc1C#Cc1ccccc1`?
STAT1 inh: -51.6; STAT3 activator: 96.7; NF-kB expr up: 8.73*; STAT1 act: 146.1*; STAT3 blocker: 5.7; APP 5'UTR act: 118.9

Results for Cc1ccc(SCc2cc(=O)[nH]c(/N=C(\N)Nc3ccc(C)c(C)c3)n2)cc1 ?
STAT1 inh: 10.9; STAT3 activator: 87.1; NF-kB expr up: 1.06; STAT1 act: 89.9; STAT3 blocker: 18.7; APP 5'UTR act: 24.8

What do the screens show for `COc1ccc(C(=O)COC(=O)CNS(=O)(=O)c2ccc(C)cc2)cc1`?
STAT1 inh: -0.1; STAT3 activator: 99.5; NF-kB expr up: 1.14; STAT1 act: 100.1; STAT3 blocker: 0.0; APP 5'UTR act: -3.1

Results for O=C(COc1ccc2c(c1)CCC2)N1CCc2ccccc21 ?
STAT1 inh: -36.9; STAT3 activator: 106.3; NF-kB expr up: 2.74; STAT1 act: 133.6*; STAT3 blocker: 2.8; APP 5'UTR act: 92.7

What do the screens show for `O=C(c1ccccc1Sc1c(Cl)cccc1[N+](=O)[O-])N1CCOCC1`?
STAT1 inh: 10.0; STAT3 activator: 102.2; NF-kB expr up: 0.98; STAT1 act: 90.2; STAT3 blocker: -1.3; APP 5'UTR act: 13.0

Results for CC1(C)CC(=O)c2c(O)cc(OCc3ccc(Br)cc3)cc2O1 ?
STAT1 inh: -50.0; STAT3 activator: 116.9; NF-kB expr up: 1.54; STAT1 act: 145.7*; STAT3 blocker: -13.5; APP 5'UTR act: 138.7*

Results for N#Cc1cccc(-n2nnnc2-c2ccc3c(c2)OCO3)c1 ?
STAT1 inh: -13.2; STAT3 activator: 113.0; NF-kB expr up: 3.53*; STAT1 act: 112.1; STAT3 blocker: -11.6; APP 5'UTR act: 27.9

What do the screens show for `COc1ccccc1-c1nc2s/c(=C\c3cccs3)c(=O)n2n1`?
STAT1 inh: -0.2; STAT3 activator: 114.6; NF-kB expr up: 0.81; STAT1 act: 101.4; STAT3 blocker: -10.3; APP 5'UTR act: -5.3
